# Test results reported in ChEMBL document CHEMBL3232850, “Anti-inflammatory labdane diterpenoids from Lagopsis supina” (J Nat Prod, 2014).
# Legend:
# [1] = Antiinflammatory activity in […] BV2 cells assessed as inhibition of LPS-induced nitric oxide production by Griess assay; type: functional, cell-based; settings: BV-2
# Summary of the method: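 BV-2 microglial cells were stimulated with lipopolysaccharide, and NO production was measured by the Griess assay. Inhibition is reported as IC50 values in μM.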
# [2] = Cytotoxicity against […] LPS-treated BV2 cells assessed as cell viability up to 80 uM after 24 hrs by MTT assay; type: cell-based; settings: bv-2, 24 h
# [3] = Antiinflammatory activity in […] BV2 cells assessed as inhibition of LPS-induced nitric oxide production at 80 uM by Griess assay; type: functional; settings: Mus musculus, BV-2
Structure (SMILES),IC50 [1] [µM],Activity [2],inhibition at 80 µM [3] [%]
C[C@@H]1C(=O)C=C2C(C)(C)CCC[C@]2(C)[C@@]1(O)CCc1ccoc1,14.9,Non-toxic,–
CC(=O)O[C@@H]1[C@H](O)[C@@H](C)[C@]2(CC[C@]3(CO[C@@H](O)C3)O2)[C@@]2(C)CCCC(C)(C)[C@H]12,–,–,< 50
C[C@@H]1[C@@H](O)[C@@H](O)[C@H]2C(C)(C)CCC[C@]2(C)[C@@]1(O)CCc1ccoc1,–,–,< 50
CC(=O)O[C@@H]1[C@H](OC(C)=O)[C@@H](C)[C@](O)(CCc2ccoc2)[C@@]2(C)CCCC(C)(C)[C@H]12,–,–,< 50
CCC(=O)C(OC(C)=O)[C@H]1C(C)(C)CCC[C@]1(C)C(=O)CCC1=CCOC1=O (stereo not given in full),34.9,Non-toxic,–
C[C@@H]1[C@@H](O)C(=O)[C@H]2C(C)(C)CCC[C@]2(C)[C@@]1(O)CCc1ccoc1,–,–,< 50
CC1(C)CCC[C@@]2(C)C1=CC(=O)[C@](C)(O)[C@]2(O)CCc1ccoc1,–,–,< 50
COC1C=C(CC[C@@]2(O)[C@H](C)[C@@H](O)[C@@H](OC(C)=O)[C@H]3C(C)(C)CCC[C@@]32C)C(=O)O1 (stereo not given in full),16.2,Non-toxic,–
CC(=O)O[C@H]1[C@@H](O)[C@H]2C(C)(C)CCC[C@]2(C)[C@@](O)(CCc2ccoc2)[C@@H]1C,–,–,< 50
CC(=O)O[C@@H]1[C@H](O)[C@@H](C)[C@]2(CC[C@@]3(CO[C@@H](O)C3)O2)[C@@]2(C)CCCC(C)(C)[C@H]12,–,–,< 50
O=c1c(O)c(-c2ccc(O)c(O)c2)oc2cc(O)cc(O)c12 [QUERCETIN],10,–,–
CC(=O)O[C@@H]1[C@H](O)[C@@H](C)[C@](O)(CCc2ccoc2)[C@@]2(C)CCCC(C)(C)[C@H]12,–,–,< 50
CC(=O)O[C@@H]1[C@H](O)[C@@H](C)[C@]2(CC[C@@]3(CO[C@H](O)C3)O2)[C@@]2(C)CCCC(C)(C)[C@H]12,–,–,< 50
CC1=C(CCc2ccoc2)[C@@]2(C)CCCC(C)(C)C2=CC1=O,34,Non-toxic,–
CCC(=O)C(OC(C)=O)[C@H]1C(C)(C)CCC[C@]1(C)C(=O)CCc1ccoc1 (stereo not given in full),–,–,< 50
CC(=O)O[C@@H]1[C@H](O)[C@@H](C)[C@]2(CC[C@]3(CO[C@H](O)C3)O2)[C@@]2(C)CCCC(C)(C)[C@H]12,–,–,< 50
